Values after ≈ are worked out from the molar mass of the structure shown.
Tests used:
Format in all cases: functional
Escherichia coli [1] = assay: Antibacterial activity against Escherichia coli K12 PhoU wild type W3110 assessed as cell count at 100 ug/ml
Escherichia coli [2] = assay: Antibacterial activity against Escherichia coli K12 containing deletion deltaphoBR mutant assessed as cell count in stationary phase at 100 ug/ml after 72 hrs
In short: (§1)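 Deletion mutants were made by the Datsenko–Wanner method. Log-phase or stationary-phase cultures were exposed to ampicillin at 100 μg/ml. CFU/ml was determined at the start and after 5, 24 and 72 h of exposure.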

Escherichia coli [3] = assay: Antibacterial activity against Escherichia coli K12 containing deletion deltahipA mutant assessed as cell count in log phase at 100 ug/ml after 5 hrs; in short: as §1
Escherichia coli [4] = assay: Antibacterial activity against Escherichia coli K12 mutant JHU313 containing plasmid vector at 25 ug/ml after 48 hrs by disc diffusion method
In short: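 Kirby-Bauer paper-disc assay: log-phase E. coli (10⁸ bacteria) grown in LB broth, spread on LB agar for confluent growth; 7 mm nitrocellulose discs soaked with antibiotic solution at the listed concentration (μg/ml) placed on surface; incubated 37°C for 48 h; diameter of growth-inhibition zone measured in mm. Strain is the phoU transposon mutant transformed by electroporation with empty vector control.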

Escherichia coli [5] = assay: Antibacterial activity against Escherichia coli K12 containing PhoU mutant assessed as cell count in stationary phase at 100 ug/ml after 5 hrs
In short: (§2)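 Log-phase or stationary-phase cultures were exposed to ampicillin (100 μg/ml) or norfloxacin (3 μg/ml) in MOPS minimal medium, pH 5.0, at 37°C without shaking, for 5 h to 10 days. Aliquots were saline-washed and plated on LB for CFU/ml.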

Escherichia coli [6] = assay: Antibacterial activity against Escherichia coli K12 PhoU wild type W3110 at 25 ug/ml after 48 hrs by disc diffusion method
In short: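 Kirby-Bauer disc assay. Log-phase LB broth culture (10⁸ bacteria) was spread on LB agar for confluent growth. 7 mm nitrocellulose discs soaked in antibiotic solution at the listed concentration were placed on the agar. Inhibition zone diameter (mm) was measured after 48 h at 37°C.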

Escherichia coli [7] = assay: Antibacterial activity against Escherichia coli K12 containing PhoU mutant assessed as cell count in stationary phase at 100 ug/ml after 1 day; in short: as §2
Escherichia coli [8] = assay: Antibacterial activity against Escherichia coli K12 PhoU wild type W3110 after 16 hrs by serial dilution method; conditions: K12, 16 h
In short: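 Serial twofold antibiotic dilutions in LB broth; log-phase inoculum 10⁶ to 10⁷ bacteria/ml; 16 h at 37°C. MIC was the lowest concentration with no visible growth. MBC was the concentration giving a 100-fold CFU drop below the seeded inoculum.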

Escherichia coli [9] = assay: Antibacterial activity against Escherichia coli K12 mutant JHU313 containing plasmid PhoU after 16 hrs by serial dilution method; conditions: K12, 16 h
In short: (§3)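 Twofold serial antibiotic dilutions in LB broth were seeded with 10⁶–10⁷ bacteria/ml from log-phase culture and incubated 16 h at 37°C. MIC was taken as the lowest concentration with no visible growth. MBC was taken as the concentration giving a 100-fold CFU drop from the inoculum.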

Escherichia coli [10] = assay: Antibacterial activity against Escherichia coli K12 mutant JHU313 containing plasmid vector at 1.5 ug/ml after 48 hrs by disc diffusion method
In short: (§4)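 Kirby-Bauer disc assay: log-phase LB culture was spread on LB agar for confluent growth. 7-mm nitrocellulose discs were soaked in antibiotic at the listed concentration and placed on the agar. After 48 h at 37°C, the diameter of the inhibition zone was measured in mm.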

Escherichia coli [11] = assay: Antibacterial activity against Escherichia coli K12 containing deletion deltaphoB mutant assessed as cell count in log phase at 100 ug/ml after 24 hrs; in short: as §1
Escherichia coli [12] = assay: Antibacterial activity against Escherichia coli K12 mutant JHU313 containing plasmid vector after 16 hrs by serial dilution method; conditions: K12, 16 h; in short: as §3
Escherichia coli [13] = assay: Antibacterial activity against Escherichia coli K12 mutant JHU313 after 16 hrs by serial dilution method; conditions: K12, 16 h; in short: as §3
Escherichia coli [14] = assay: Antibacterial activity against Escherichia coli K12 PhoU wild type W3110 assessed as cell count in log phase at 100 ug/ml after 5 hrs
In short: (§5)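 Log-phase or stationary-phase cultures exposed to ampicillin 100 μg/ml in MOPS minimal medium (pH 5.0) at 37°C without shaking, for 5 h up to 10 days. Aliquots were taken at each time point, washed in saline and plated on LB plates for viable CFU/ml.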

Escherichia coli [15] = assay: Antibacterial activity against Escherichia coli K12 PhoU wild type W3110 assessed as cell count in stationary phase at 100 ug/ml after 5 days; in short: as §5
Escherichia coli [16] = assay: Antibacterial activity against Escherichia coli K12 PhoU wild type W3110 assessed as cell count in log phase at 100 ug/ml after 5 days; in short: as §5
Escherichia coli [17] = assay: Antibacterial activity against Escherichia coli K12 PhoU wild type W3110 assessed as cell count in stationary phase at 100 ug/ml after 1 week; in short: as §5
Escherichia coli [18] = assay: Antibacterial activity against Escherichia coli K12 mutant JHU313 containing plasmid vector at 2 ug/ml after 48 hrs by disc diffusion method; in short: as §4
Escherichia coli [19] = assay: Antibacterial activity against Escherichia coli K12 PhoU wild type W3110 assessed as cell count in log phase at 3 ug/ml after 5 hrs; in short: as §2
Escherichia coli [20] = assay: Antibacterial activity against Escherichia coli K12 containing deletion deltaphoU mutant assessed as cell count in log phase at 3 ug/ml after 3 days
In short: (§6)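 Log-phase or stationary-phase cultures of the ΔphoU deletion mutant (Datsenko–Wanner construction) were exposed to norfloxacin 3 μg/ml in MOPS minimal medium, pH 5.0, at 37°C without shaking, for up to 10 days. Sampled aliquots were washed in saline and plated on LB agar for CFU/ml.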

Escherichia coli [21] = assay: Antibacterial activity against Escherichia coli K12 containing PhoU mutant assessed as cell count in log phase at 3 ug/ml after 3 days; in short: as §2
Escherichia coli [22] = assay: Antibacterial activity against Escherichia coli K12 mutant JHU313 at 0.1 ug/ml after 48 hrs by disc diffusion method; in short: as §4
Escherichia coli [23] = assay: Antibacterial activity against Escherichia coli K12 mutant JHU313 containing plasmid vector at 0.1 ug/ml after 48 hrs by disc diffusion method; in short: as §4
Escherichia coli [24] = assay: Antibacterial activity against Escherichia coli K12 containing PhoU mutant assessed as cell count in stationary phase at 3 ug/ml after 1 day; in short: as §2
Escherichia coli [25] = assay: Antibacterial activity against Escherichia coli K12 containing PhoU mutant assessed as cell count in log phase at 3 ug/ml after 5 days; in short: as §2
Escherichia coli [26] = assay: Antibacterial activity against Escherichia coli K12 containing deletion deltaphoU mutant assessed as cell count in stationary phase at 3 ug/ml after 10 days; in short: as §6
Escherichia coli [27] = assay: Antibacterial activity against Escherichia coli K12 PhoU wild type W3110 at 4 ug/ml after 48 hrs by disc diffusion method
In short: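 Kirby-Bauer disc assay. Log-phase LB culture (10⁸ bacteria) was spread for confluent growth on LB agar. 7 mm nitrocellulose discs soaked in antibiotic at the listed concentrations were laid on the agar. Inhibition zone diameter (mm) was measured after 48 h at 37°C.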

Escherichia coli [28] = assay: Antibacterial activity against Escherichia coli K12 PhoU wild type W3110 assessed as cell count in log phase at 3 ug/ml after 10 days; in short: as §2

## CC1(C)S[C@@H]2[C@H](NC(=O)[C@H](N)c3ccccc3)C(=O)N2[C@H]1C(=O)O [AMPICILLIN]
Escherichia coli [1]
  CFU: 5 10^7/ml
Escherichia coli [2]
  CFU: 2 10^8/ml
Escherichia coli [3]
  CFU: 1 10^4/ml
Escherichia coli [4]
  inhibition zone (IZ): 40 mm
Escherichia coli [5]
  CFU: 2 10^8/ml
Escherichia coli [6]
  inhibition zone (IZ): 28 mm
Escherichia coli [7]
  CFU: 1 10^7/ml
Escherichia coli [8]
  MBC: 12.5 µg/mL (≈ 35.8 µM)
  MIC: 3.1 µg/mL (≈ 8.87 µM)
Escherichia coli [9]
  MBC: 12.5 µg/mL (≈ 35.8 µM)
  MIC: 3.1 µg/mL (≈ 8.87 µM)
Escherichia coli [10]
  inhibition zone (IZ): 27 mm
Escherichia coli [11]
  CFU: 1 10^2/ml
Escherichia coli [12]
  MBC: 6.25 µg/mL (≈ 17.9 µM)
  MIC: 1.5 µg/mL (≈ 4.29 µM)
Escherichia coli [13]
  MBC: 6.25 µg/mL (≈ 17.9 µM)
  MIC: 1.5 µg/mL (≈ 4.29 µM)
Escherichia coli [14]
  CFU: 3 10^3/ml
Escherichia coli [15]
  CFU: 3 10^7/ml
Escherichia coli [16]
  CFU: 0 mL⁻¹
Escherichia coli [17]
  CFU: 5 10^6/ml

## CCn1cc(C(=O)O)c(=O)c2cc(F)c(N3CCNCC3)cc21 [NORFLOXACIN]
Escherichia coli [18]
  inhibition zone (IZ): 40 mm
Escherichia coli [19]
  CFU: 1 10^8/ml
Escherichia coli [20]
  CFU: 0 mL⁻¹
Escherichia coli [21]
  CFU: 0 mL⁻¹
Escherichia coli [8]
  MBC: 1 µg/mL (≈ 3.13 µM)
  MIC: 0.5 µg/mL (≈ 1.57 µM)
Escherichia coli [9]
  MBC: 1 µg/mL (≈ 3.13 µM)
  MIC: 0.5 µg/mL (≈ 1.57 µM)
Escherichia coli [22]
  inhibition zone (IZ): 28 mm
Escherichia coli [23]
  inhibition zone (IZ): 29 mm
Escherichia coli [24]
  CFU: 4.5 10^7/ml
Escherichia coli [25]
  CFU: 0 mL⁻¹
Escherichia coli [26]
  CFU: 0 mL⁻¹
Escherichia coli [12]
  MBC: 0.5 µg/mL (≈ 1.57 µM)
  MIC: 0.125 µg/mL (≈ 0.391 µM)
Escherichia coli [27]
  inhibition zone (IZ): 32 mm
Escherichia coli [13]
  MBC: 0.5 µg/mL (≈ 1.57 µM)
  MIC: 0.125 µg/mL (≈ 0.391 µM)
Escherichia coli [28]
  CFU: 0 mL⁻¹
